Experimental findings from ChEMBL document CHEMBL4251647, “Synthesis, anticancer activity and mechanism of action of new thiazole derivatives” (Eur J Med Chem, 2018) are described below.

Type in all cases: functional
The subject of one assay is NCI-H292. Nature of the assay: Cytotoxicity against human NCI-H292 cells assessed as inhibition of cell viability at 25 ug/ml after 72 hrs by MTT assay relative to control. To be noted: NCI-H292, 72 h. An outline of the steps:
(§1)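 Single-concentration MTT screen at 25 µg/mL for 72 h. Seeding was 3 x 10^5 cells/mL (HL-60, K562) or 1 x 10^5 cells/mL (adherent), with 24 h preincubation. MTT was added for the final 3 h, formazan dissolved in DMSO and absorbance read at 560 nm. Results are given as percent inhibition ± SD.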
On the technique in general: Formazan colour is commonly taken as a measure of viable cells.

The test system of another assay is HL-60. Nature of the assay: Cytotoxicity against human HL60 cells assessed as inhibition of cell viability at 25 ug/ml after 72 hrs by MTT assay relative to control. The conditions noted are these: HL-60, 72 h. An outline of the steps:
as §1

In another assay the test system is HEp-2. Nature of the assay: Cytotoxicity against human Hep2 cells assessed as inhibition of cell viability at 25 ug/ml after 72 hrs by MTT assay relative to control. The conditions noted are these: HEp-2, 72 h. An outline of the steps:
as §1

Another assay relates to K562. As to the kind of experiment: Cytotoxicity against human K562 cells assessed as inhibition of cell viability at 25 ug/ml after 72 hrs by MTT assay relative to control. To be noted: K562, 72 h. An outline of the steps: as §1
A further assay has as its system HT-29. As to the kind of experiment: Cytotoxicity against human HT-29 cells assessed as inhibition of cell viability at 25 ug/ml after 72 hrs by MTT assay relative to control. To be noted: HT-29, 72 h. Summed up:
as §1

In the case of `FC(F)(F)c1ccc(/C=N/Nc2nc(-c3ccccc3)cs2)cc1`, the inhibition (usually the drop in the measured response relative to a control, in per cent) at 25 µg/mL turned out to be 49.8% with NCI-H292, 40.6% in the assay with HL-60 and 34.7% in the assay with HEp-2.
Consider `FC(F)(F)c1ccc(/C=N/Nc2nc(-c3ccc(Br)cc3)cs2)cc1`, for which the inhibition at 25 µg/mL in the assay on NCI-H292 amounted to 64.2%; with K562, 25%; in the assay with HL-60, 46.7%; in the assay with HEp-2, 17.1%; with HT-29, 67.4%.
On the same counts, the results for `Fc1ccc(-c2cs/c(=N/N=C/c3ccc(C(F)(F)F)cc3)n2-c2ccccc2)cc1` are 41.8%, 59.1%, 26.2%, 22% and 74.6%.
On the same counts, the results for `FC(F)(F)c1ccc(/C=N/Nc2nc(-c3ccc(Cl)cc3)cs2)cc1` are 67.7%, 50.5%, 61.4%, 33% and 40.1%.
On the same counts, the results for `Cc1ccc(-c2csc(N/N=C/c3ccc(C(F)(F)F)cc3)n2)cc1` are 62.3%, 20.9%, 45.2%, 59.9% and 42.7%.
With `FC(F)(F)c1ccc(/C=N/N=c2/scc(-c3ccc(Cl)cc3)n2-c2ccccc2)cc1`, the inhibition at 25 µg/mL in the assay on NCI-H292 came out at 87.8%; in the assay with K562, 59%; in the assay with HL-60, 28.4%; in the assay on HEp-2, 58.7%; in the assay on HT-29 it was 82.2%.
On the same counts, the results for `Cc1sc(N/N=C/c2ccc(C(F)(F)F)cc2)nc1-c1ccccc1` are 60.9%, 25%, 30.9%, 29.5% and 46.2%.
On the same counts, the results for `COc1ccc(-c2cs/c(=N/N=C/c3ccc(C(F)(F)F)cc3)n2C)cc1` are 68.3%, 50.4%, 67.8%, 53.7% and 62.5%.
On the same counts, the results for `COc1ccc(-c2cs/c(=N/N=C/c3ccc(C(F)(F)F)cc3)n2-c2ccccc2)cc1` are 66.3%, 59.2%, 36.7%, 81.8% and 58.5%.
With `FC(F)(F)c1ccc(/C=N/Nc2nc(-c3cccc4ccccc34)cs2)cc1`, the inhibition at 25 µg/mL with NCI-H292 is 35.7%; with K562, 44.9%; in the assay on HL-60, 39.1%; in the assay with HEp-2, 28.5%; in the assay on HT-29 it was 45.8%.
On the same counts, the results for `Fc1ccc(-c2csc(N/N=C/c3ccc(C(F)(F)F)cc3)n2)cc1` are 78.8%, 61.6%, 58.1%, 62.6% and 70.1%.
Consider `FC(F)(F)c1ccc(/C=N/N=c2/scc(-c3ccc(Cl)cc3Cl)n2-c2ccccc2)cc1`, for which the figures for the inhibition at 25 µg/mL in the assay on NCI-H292 and in the assay with HL-60 were 38.5% and 14.4%, respectively.
With `Cn1c(-c2ccc(Cl)cc2Cl)cs/c1=N/N=C/c1ccc(C(F)(F)F)cc1`, the inhibition at 25 µg/mL was 35.7% with NCI-H292; 69.7% with K562; 43.5% in the assay on HL-60; 33.5% with HEp-2; 52.7% with HT-29.
On the same counts, the results for `FC(F)(F)c1ccc(/C=N/NC(=S)Nc2ccccc2)cc1` are 58.4%, 71.2%, 37.7%, 63.6% and 74.7%.
